Data taken from ChEMBL document CHEMBL2390925, “Further studies on 2-arylacetamide pyridazin-3(2H)-ones: design, synthesis and evaluation of 4,6-disubstituted analogs as formyl peptide receptors (FPRs) agonists” (Eur J Med Chem, 2013).

Key:
[1] = molecular target: T1, N-formyl peptide receptor 3 (Homo sapiens, UniProt P25089); test: Agonist activity at FPR3 (unknown origin) transfected in human HL60 cells assessed as induction of Ca2+ mobilization; format: cell-based, HL-60
T1 sequence (P25089 whole entry): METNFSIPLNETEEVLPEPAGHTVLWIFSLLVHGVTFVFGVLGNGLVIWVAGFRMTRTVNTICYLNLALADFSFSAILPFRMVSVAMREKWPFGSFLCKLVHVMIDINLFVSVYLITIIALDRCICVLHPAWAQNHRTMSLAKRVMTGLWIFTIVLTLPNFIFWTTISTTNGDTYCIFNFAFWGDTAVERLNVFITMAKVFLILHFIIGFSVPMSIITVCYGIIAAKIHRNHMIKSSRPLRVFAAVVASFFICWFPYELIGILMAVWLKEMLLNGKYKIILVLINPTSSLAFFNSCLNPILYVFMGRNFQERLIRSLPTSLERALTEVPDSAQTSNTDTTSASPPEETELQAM

[2] = molecular target: fMet-Leu-Phe receptor 1/2 (Homo sapiens) (UniProt P21462+P25090); test: Agonist activity at FPR1/FPR2 in human neutrophils assessed as induction of Ca2+ mobilization relative to fMLF; format: functional
Outline: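 Neutrophils from healthy donors were isolated by dextran sedimentation, Histopaque 1077 gradient and hypotonic red cell lysis. […] Peak response was normalized to 5 nM fMLF as 100%. EC50 comes from 5–6 point curves, mean of three experiments with different donors.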

HL-60 [3] = test: Effect on Ca2+ mobilization in human wild type HL60 cells; format: functional, cell-based
Outline: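 Wild-type, non-transfected HL-60 cells, grown without G418, were run in the same Fluo-4 Ca2+ flux assay. Fluorescence was monitored every 5 s for 240 s at room temperature.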

[4] = molecular target: T2, fMet-Leu-Phe receptor (Homo sapiens) (UniProt P21462); test: Agonist activity at FPR1 (unknown origin) transfected in human HL60 cells assessed as induction of Ca2+ mobilization relative to fMLF; format: functional, cell-based; settings: HL-60
T2 sequence (whole entry): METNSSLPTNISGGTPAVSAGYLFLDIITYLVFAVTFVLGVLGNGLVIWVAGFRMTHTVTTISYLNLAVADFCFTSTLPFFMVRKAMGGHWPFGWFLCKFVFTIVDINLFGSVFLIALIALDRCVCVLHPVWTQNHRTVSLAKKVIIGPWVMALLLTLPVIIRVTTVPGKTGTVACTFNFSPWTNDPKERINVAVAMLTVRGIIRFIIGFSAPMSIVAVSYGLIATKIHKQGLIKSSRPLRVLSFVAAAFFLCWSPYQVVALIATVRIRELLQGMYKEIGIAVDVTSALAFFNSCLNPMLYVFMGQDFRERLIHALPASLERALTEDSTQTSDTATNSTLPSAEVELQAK
Outline: (§1)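 Same Fluo-4 Ca2+ flux in transfected HL-60 cells. The peak fluorescence change over baseline was normalized to 5 nM fMLF for FPR1 cells and to 5 nM WKYMVm for FPR2 and FPR3 cells, each taken as 100%. Efficacy was read from 5–6 point dose-response curves.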

HL-60 [5] = test: Cytotoxicity against human wild type HL60 cells at 5 to 20 uM after 60 mins by CellTitre-Glo luminescent assay; format: cell-based; settings: hl-60, 1 h
Outline: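 Wild-type HL-60 cells at 3×10^4 cells/well were exposed to 5, 10 or 20 µM compound for 60 min at 37 °C in 5% CO2. Samples were equilibrated to room temperature for 30 min before the CellTiter-Glo luminescence read. Triplicate samples; the experiment was representative of two.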

[6] = molecular target: T3, N-formyl peptide receptor 2 (Homo sapiens) (UniProt P25090); test: Agonist activity at FPR2 (unknown origin) transfected in human HL60 cells assessed as induction of Ca2+ mobilization relative to WKYMVm; format: functional, cell-based; settings: HL-60; outline: as §1
T3 sequence (whole entry): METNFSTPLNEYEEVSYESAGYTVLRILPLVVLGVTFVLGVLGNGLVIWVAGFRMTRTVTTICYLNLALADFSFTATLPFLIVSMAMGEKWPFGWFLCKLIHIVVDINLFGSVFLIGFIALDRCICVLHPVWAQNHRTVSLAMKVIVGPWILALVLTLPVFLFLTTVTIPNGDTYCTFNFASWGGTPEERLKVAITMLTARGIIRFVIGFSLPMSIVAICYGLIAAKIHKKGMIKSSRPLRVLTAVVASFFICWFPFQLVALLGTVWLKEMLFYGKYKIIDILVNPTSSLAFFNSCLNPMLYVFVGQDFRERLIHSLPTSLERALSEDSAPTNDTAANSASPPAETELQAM

[7] = molecular target: T4, N-formyl peptide receptor 3 (Homo sapiens) (UniProt P25089); test: Agonist activity at FPR3 (unknown origin) transfected in human HL60 cells assessed as induction of Ca2+ mobilization relative to WKYMVm; format: cell-based; settings: HL-60; outline: as §1
T4 sequence (whole entry): T1 sequence (P25089 whole entry)

[8] = molecular target: T5, N-formyl peptide receptor 2 (Homo sapiens, UniProt P25090); test: Agonist activity at FPR2 (unknown origin) transfected in human HL60 cells assessed as induction of Ca2+ mobilization; format: functional, cell-based, HL-60
T5 sequence (P25090 whole entry): T3 sequence (whole entry)

fMet-Leu-Phe receptor = molecular target: T6, fMet-Leu-Phe receptor (Homo sapiens, UniProt P21462); test: Agonist activity at FPR1 (unknown origin) transfected in human HL60 cells assessed as induction of Ca2+ mobilization; format: functional, cell-based, HL-60
T6 sequence (P21462 whole entry): T2 sequence (whole entry)

[9] = molecular target: T7, fMet-Leu-Phe receptor 1/2 (Homo sapiens, UniProt P21462+P25090); test: Agonist activity at FPR1/FPR2 in human neutrophils assessed as induction of Ca2+ mobilization; format: functional
T7 sequence (P21462 whole entry): T2 sequence (whole entry)
T7 sequence (P25090 whole entry): T3 sequence (whole entry)

Neutrophil = test: Induction of chemotaxis in human neutrophils assessed as cell migration after 60 mins by CellTitre-Glo luminescent assay; format: functional, cell-based; settings: 1 h
Outline: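 Migration ran 60 min at 37 °C in 5% CO2. Migrated cells were counted by ATP luminescence against a neutrophil standard curve and expressed as % of spontaneous migration. EC50 comes from nonlinear regression of dose-response curves.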

| EC50 [1] | Efficacy [2] | EC50 (HL-60 [3]) | Efficacy [4] | Efficacy [6] | Efficacy [7] | EC50 [8] | EC50 (fMet-Leu-Phe receptor) | EC50 [9] | EC50 (Neutrophil) | Structure (SMILES) | Activity (HL-60 [5]) |
| --- | --- | --- | --- | --- | --- | --- | --- | --- | --- | --- | --- |
| > 50 µM | 115% | > 50 µM | 100% | 65% |  |  |  |  |  | Cc1cc(Cc2ccsc2)c(=O)n(CC(=O)Nc2ccc(Br)cc2)n1 | Non-toxic |
| > 50 µM |  | > 50 µM | 40% | 80% |  | 27.2 µM | 29.3 µM |  |  | Cc1cc(Cc2ccc(C(N)=O)cc2)c(=O)n(CC(=O)Nc2ccc(Br)cc2)n1 | Non-toxic |
| > 50 µM | 75% | > 50 µM | 55% |  |  | > 50 µM | 6.9 µM | 6.1 µM | 4.2 µM | Cc1cc(Cc2ccccc2)c(=O)n(CC(=O)Nc2ccc3c(c2)OCO3)n1 | Non-toxic |
| > 50 µM | 120% | > 50 µM | 85% | 90% |  |  |  |  |  | Cc1cc(Cc2cccnc2)c(=O)n(CC(=O)Nc2ccc(Br)cc2)n1 | Non-toxic |
| > 50 µM | 115% | > 50 µM | 140% | 110% |  |  |  |  |  | COc1cccc(C(=O)c2cc(C)nn(CC(=O)Nc3ccc(Br)cc3)c2=O)c1 | Non-toxic |
| > 50 µM | 90% | > 50 µM | 55% | 35% |  |  |  |  |  | Cc1cc(Cc2cccc(Cl)c2)c(=O)n(CC(=O)Nc2ccc(I)cc2)n1 | Non-toxic |

Second part, the compound before the results:

| Structure (SMILES) | EC50 [1] | Efficacy [2] | EC50 (HL-60 [3]) | Efficacy [4] | Efficacy [6] | Efficacy [7] | EC50 [8] | EC50 (fMet-Leu-Phe receptor) | EC50 [9] | EC50 (Neutrophil) | Activity (HL-60 [5]) |
| --- | --- | --- | --- | --- | --- | --- | --- | --- | --- | --- | --- |
| COc1cccc(C(=O)Nc2cc(C)nn(CC(=O)Nc3ccc(Br)cc3)c2=O)c1 | > 50 µM | 110% | > 50 µM | 120% | 100% |  |  |  |  |  | Non-toxic |
| Cc1cc(Cc2cccs2)c(=O)n(CC(=O)Nc2ccc(Br)cc2)n1 | 10.2 µM | 80% | > 50 µM | 140% | 60% | 25% |  |  |  |  | Non-toxic |
| Cc1cc(Cc2ccccc2)c(=O)n(CC(=O)Nc2ccc(Br)cc2)n1 | > 50 µM |  | > 50 µM | 50% | 20% |  | 11.6 µM | 5.5 µM |  |  | Non-toxic |
| COc1cccc(Cc2ccnn(CC(=O)Nc3ccc(Br)cc3)c2=O)c1 | 14.6 µM |  | > 50 µM | 125% | 60% | 25% |  |  |  |  | Non-toxic |
| COc1cccc(Cc2cc(-c3ccccc3)nn(CC(=O)Nc3ccc(Br)cc3)c2=O)c1 | > 50 µM | 115% | > 50 µM | 110% | 25% |  |  |  |  |  | Non-toxic |
| COc1cccc(Cc2cc(C(C)C)nn(CC(=O)Nc3ccc(Br)cc3)c2=O)c1 | 17.4 µM | 110% | > 50 µM | 135% | 90% | 30% |  |  |  |  | Non-toxic |
| Cc1cc(Cc2ccoc2)c(=O)n(CC(=O)Nc2ccc(Br)cc2)n1 | > 50 µM | 125% | > 50 µM | 100% | 75% |  |  |  |  |  | Non-toxic |
| COc1ccc(Nc2c(C(C)=O)c(C)nn(CC(=O)Nc3ccc(Br)cc3)c2=O)cc1 | > 50 µM | 110% | > 50 µM | 75% | 90% |  | 1.7 µM | 13.5 µM | 3.9 µM | 2.7 µM | Non-toxic |
| COc1ccc(Nc2cc(C)nn(CC(=O)Nc3ccc(Br)cc3)c2=O)cc1 | > 50 µM | 105% | > 50 µM | 100% | 110% |  |  |  |  |  | Non-toxic |
| CCc1cc(Cc2cccc(OC)c2)c(=O)n(CC(=O)Nc2ccc(I)cc2)n1 | > 50 µM | 90% | > 50 µM | 70% | 65% |  |  |  |  |  | Non-toxic |
